Test results as given in ChEMBL document CHEMBL4371044, “Celastrol Promotes Weight Loss in Diet-Induced Obesity by Inhibiting the Protein Tyrosine Phosphatases PTP1B and TCPTP in the Hypothalamus” (J Med Chem, 2018).
Active and inactive are the calls of the source. The rule behind the calls is not given here.

Legend:
Mus musculus [1] = assay: Antiobesity activity in high fat diet-induced obese Ptpn2fl/fl null C57BL/6 mouse assessed as reduction in body weight at 100 ug/kg, ip for 10 consecutive days; assay type: functional, organism-based
Method in brief: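 Male Ptpn1fl/fl, Ptpn2fl/fl or double-floxed mice: chow 8 weeks, then high-fat diet (45% energy from fat) 12 weeks. Bilateral intra-ARC stereotaxic injection of rAAV-CMV-Cre-GFP or rAAV-CMV-GFP, 100 nL/side. After 2 weeks recovery, vehicle or 100 μg/kg ip daily at 6 pm for 10 days; body weight tracked; two-way repeated-measures ANOVA with Tukey test; means ± SEM.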

Mus musculus [2] = assay: Antiobesity activity in high fat diet-induced obese Ptpn1fl/fl/Ptpn2fl/fl null C57BL/6 mouse assessed as hypophagia at 100 ug/kg, ip for 10 consecutive days; assay type: functional, organism-based
[3] = target: T1, Tyrosine-protein phosphatase non-receptor type 2 (Homo sapiens) (UniProt P17706); assay: Inhibition of human N-terminal His6-tagged TCPTP catalytic domain (1 to 336 residues) expressed in Escherichia coli strain Rosetta2 (DE3) up to 500 uM using pNPP as substrate preincubated for 10 mins followed by substrate addition and measured after 10 mins by […]
T1 sequence (whole entry): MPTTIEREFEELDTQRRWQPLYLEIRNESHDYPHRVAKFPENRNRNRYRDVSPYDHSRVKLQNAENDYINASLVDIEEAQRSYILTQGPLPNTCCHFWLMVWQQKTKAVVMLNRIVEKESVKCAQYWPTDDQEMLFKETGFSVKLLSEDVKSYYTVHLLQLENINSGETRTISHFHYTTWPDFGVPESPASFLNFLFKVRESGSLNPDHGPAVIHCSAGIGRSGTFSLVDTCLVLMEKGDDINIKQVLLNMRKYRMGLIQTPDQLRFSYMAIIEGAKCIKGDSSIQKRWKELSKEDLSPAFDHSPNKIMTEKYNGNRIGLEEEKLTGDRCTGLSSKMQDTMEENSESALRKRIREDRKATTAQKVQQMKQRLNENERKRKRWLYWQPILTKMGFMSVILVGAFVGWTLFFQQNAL

[4] = target: T1, Tyrosine-protein phosphatase non-receptor type 2 (Homo sapiens); assay: Inhibition of human N-terminal His6-tagged TCPTP catalytic domain (1 to 296 residues) expressed in Escherichia coli strain Rosetta2 (DE3) up to 500 uM using pNPP as substrate preincubated for 10 mins followed by substrate addition and measured after 10 mins by […]
[5] = target: T2, Tyrosine-protein phosphatase non-receptor type 1 (Homo sapiens) (UniProt P18031); assay: Inhibition of human N-terminal His6-tagged PTP1B catalytic domain (1 to 393 residues) expressed in Escherichia coli strain Rosetta2 (DE3) using DiFMUP as substrate preincubated for 10 mins followed by substrate addition and measured after 10 mins in presence of 0.1 mg/ml BSA by fluorescence assay
T2 sequence (whole entry): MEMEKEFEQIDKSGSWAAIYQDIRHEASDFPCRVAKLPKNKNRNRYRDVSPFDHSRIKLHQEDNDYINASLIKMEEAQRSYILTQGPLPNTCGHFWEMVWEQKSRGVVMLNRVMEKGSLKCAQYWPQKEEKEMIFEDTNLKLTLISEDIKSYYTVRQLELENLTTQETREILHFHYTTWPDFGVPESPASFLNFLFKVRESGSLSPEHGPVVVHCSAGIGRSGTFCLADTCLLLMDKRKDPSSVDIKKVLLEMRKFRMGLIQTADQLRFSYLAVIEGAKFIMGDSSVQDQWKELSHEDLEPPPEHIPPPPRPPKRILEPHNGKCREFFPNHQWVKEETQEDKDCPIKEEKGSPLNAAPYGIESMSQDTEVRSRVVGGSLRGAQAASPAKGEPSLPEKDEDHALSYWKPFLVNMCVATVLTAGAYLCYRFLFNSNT
Method in brief: (§1)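 DiFMUP IC50 assay (1 nM enzyme, 10 min preincubation, substrate at Km, 37 °C, ex 358/em 455 nm), repeated as an aggregation check under three altered conditions: 10-fold enzyme (10 nM), 0.05% Tween 20, or 0.1 mg/mL BSA in buffer.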

[6] = target: T1, Tyrosine-protein phosphatase non-receptor type 2 (Homo sapiens); assay: Inhibition of human N-terminal His6-tagged TCPTP catalytic domain (1 to 336 residues) expressed in Escherichia coli strain Rosetta2 (DE3) using DiFMUP as substrate preincubated for 10 mins followed by substrate addition and measured after 10 mins in presence of 0.05% Tween20 by fluorescence assay; method in brief: as §1
[7] = target: T3, Tyrosine-protein phosphatase non-receptor type 11 (Homo sapiens, UniProt Q06124); assay: Inhibition of human SHP2 (246 to 527 residues) expressed in Escherichia coli strain BL21(DE3) using DiFMUP as substrate preincubated for 10 mins followed by substrate addition and measured after 10 mins by fluorescence assay
T3 sequence (Q06124 whole entry): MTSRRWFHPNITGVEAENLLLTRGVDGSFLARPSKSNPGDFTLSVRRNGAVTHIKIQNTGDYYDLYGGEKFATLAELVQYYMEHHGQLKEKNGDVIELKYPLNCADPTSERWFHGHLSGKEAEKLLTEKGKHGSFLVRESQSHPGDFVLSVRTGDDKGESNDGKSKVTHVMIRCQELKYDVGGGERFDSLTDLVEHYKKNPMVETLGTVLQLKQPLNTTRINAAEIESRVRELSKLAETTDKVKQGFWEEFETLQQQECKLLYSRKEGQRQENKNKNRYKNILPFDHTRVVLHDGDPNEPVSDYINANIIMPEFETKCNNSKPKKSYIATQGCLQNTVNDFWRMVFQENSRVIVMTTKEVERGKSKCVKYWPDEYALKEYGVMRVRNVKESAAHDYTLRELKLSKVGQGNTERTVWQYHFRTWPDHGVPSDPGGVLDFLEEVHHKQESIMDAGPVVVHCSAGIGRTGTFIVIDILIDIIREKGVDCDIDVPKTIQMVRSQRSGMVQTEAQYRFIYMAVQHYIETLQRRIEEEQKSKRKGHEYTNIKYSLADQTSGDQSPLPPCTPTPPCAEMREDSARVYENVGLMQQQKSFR
Method in brief: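 Selectivity panel on enzymes expressed in E. coli BL21(DE3), purified by nickel affinity then size exclusion. DiFMUP fluorescence assay run as for PTP1B/TCPTP, with per-enzyme conditions in a supplementary table; nonlinear regression for IC50; three independent experiments.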

[8] = target: Phosphatidylinositol 3,4,5-trisphosphate 3-phosphatase and dual-specificity protein phosphatase PTEN (Homo sapiens, UniProt P60484); assay: Inhibition of human PTEN (1 to 403 residues) expressed in Escherichia coli strain BL21(DE3) using DiFMUP as substrate preincubated for 10 mins followed by substrate addition and measured after 10 mins by fluorescence assay
[9] = target: T2, Tyrosine-protein phosphatase non-receptor type 1 (Homo sapiens); assay: Covalent binding to human N-terminal His6-tagged PTP1B catalytic domain (1 to 298 residues) expressed in Escherichia coli strain Rosetta2 (DE3) by mass spectrometry
Method in brief: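 PTP1B at 2 mg/mL incubated 30 min with or without compound (1:5, 2% DMSO) in 50 mM Tris-HCl pH 7.5, 75 mM NaCl; C4 ZipTip cleanup; MALDI-TOF in CHCA matrix.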

Phosphatidylinositol 3,4,5-trisphosphate 3-phosphatase and dual-specificity protein phosphatase PTEN, sequence (P60484 whole entry, the tested form may be a part): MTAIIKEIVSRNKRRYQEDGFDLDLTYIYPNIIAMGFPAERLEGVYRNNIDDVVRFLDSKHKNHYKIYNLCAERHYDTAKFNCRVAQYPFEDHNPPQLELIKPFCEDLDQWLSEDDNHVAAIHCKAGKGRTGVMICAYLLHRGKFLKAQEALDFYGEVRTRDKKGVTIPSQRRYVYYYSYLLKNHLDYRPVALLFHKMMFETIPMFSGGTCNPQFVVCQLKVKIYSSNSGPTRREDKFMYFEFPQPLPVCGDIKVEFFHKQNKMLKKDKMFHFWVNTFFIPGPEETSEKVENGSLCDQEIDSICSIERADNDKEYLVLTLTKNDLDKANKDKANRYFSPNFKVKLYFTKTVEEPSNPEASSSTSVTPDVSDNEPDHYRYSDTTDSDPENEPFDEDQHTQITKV

In the case of CC1=C(O)C(=O)C=C2C1=CC=C1[C@@]2(C)CC[C@@]2(C)[C@@H]3C[C@](C)(C(=O)O)CC[C@]3(C)CC[C@]12C [CELASTROL], the Activity (Mus musculus [1]) is reported as “Active”, the Activity (Mus musculus [2]) is reported as “Active” and the inhibition [3] is reported as “Active”. The inhibition [4] was “Active”, the inhibition [5] was “Active” and the inhibition [6] was “Active”. The IC50 [7] was 4.1 µM, the IC50 [8] was 13.3 µM and the Activity [9] was “inactive”.
